# Paper PMC9958447 (Heliyon, 2023)
# “Also recorded” adds a separate entry of the source.
# Columns and labels:
# [1] = test system: zc4h2 KO zebrafish larvae; experiment: Heartbeat / cardiotoxicity in zc4h2 KO zebrafish larvae; type: in vivo, zebrafish (Danio rerio); conditions: for cardiotoxicity: zebrafish larvae, judged from heartbeat
# [2] = test system: PTZ-induced larvae of zebrafish; experiment: Behavioural assessment in PTZ-induced epilepsy zebrafish larvae; type: in vivo, zebrafish (Danio rerio)
# [3] = test system: wild-type (WT) zebrafish embryos; experiment: Toxicity profiling of embryo zebrafish; type: in vivo, zebrafish (Danio rerio)
# Outline: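 Wild-type embryos were exposed from 5 hpf to the test compound at 0, 4.29, 8.58, 12.86, 17.15 and 21.44 μM, serially diluted from a 1 mM DMSO stock. Triplicates had 10 embryos each (n = 30). Mortality was scored daily, with LC50 at 72 hpf. Spontaneous coils were counted for 1 min at 24 hpf after 5 min habituation. Percent hatched was scored at 72 hpf. Data are mean ± SEM, analysed by one-way ANOVA with Tukey.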
# [4] = test system: zebrafish larvae; conditions: cited from earlier work
# [5] = cited from earlier work
# [6] = 2.5 mM PTZ, 5 dpf larvae, 8.58 μM compound 8 or 100 μM VPA, 1 h
# [7] = 2.5 mM PTZ, 5 dpf larvae, 8.58 μM compound 8 or 100 μM VPA, 1 h, vs PTZ group
# [8] = 2.5 mM PTZ alone vs control, 5 dpf larvae
smiles,measurement,setting,value
"O=C(/C=C/c1cc(F)cc(F)c1)c1ccc[nH]1 [Compound 8, (E)-3-(3,5-difluorophenyl)-1-(1H-pyrrol-2-yl)prop-2-en-1-one]",heartbeat (heartbeats/min),"[1]; 5 dpf larvae, 2 h incubation, vs control groups",no significant difference
same,cardiotoxicity,[1],no cardiotoxic effects
same,cardiotoxicity,[1]; listed as compound 8,no cardiotoxic effect; also recorded: no potential cardiotoxicity
same,distance spent in the inner area (thigmotaxis),[2]; [6],significantly increased
same,total duration of freezing,[2]; [6],increased
same,average velocity (average speed travelled),[2]; [7],significant decrease
same,number of freezing count,[2]; [7],significant reduction
same,total velocity (total speed travelled),[2]; [7],significant decrease
same,convulsive behaviour,[2]; PTZ-induced larvae,effective in reducing
same,mortality at the beginning of the observation period,"[3]; 21.44 μM, 24 hpf",lethal
same,spontaneous tail coiling (STC),"[3]; >12.86 μM, 24 hpf",no tail movement
same,optimal safe concentration,[3]; chosen from all toxicological parameters,8.58 µM
same,cumulative mortality rate,"[3]; exposure of 12.86 μM or more, 24–72 hpf",> 80%
same,mortality compared to the control group,[3]; exposure up to 8.58 μM,no significant difference
same,spontaneous tail coiling (STC) compared to control,"[3]; from 8.58 μM, 24 hpf",significant decrease
same,hatching rate,"[3]; from 12.86 μM, 72 hpf",decreased significantly
"C1CCc2nnnn2CC1 [PTZ, pentylenetetrazol]",distance and speed of zebrafish,[2]; [8],significantly increased
same,total number of freezes,[2]; [8],significantly increased
CN1C(=O)CN=C(c2ccccc2)c2cc(Cl)ccc21 [diazepam],percentage of distance spent in the inner area,[4],significantly increased
"CCCC(CCC)C(=O)O [VPA, sodium valproate]",distance spent in the inner area (thigmotaxis),[2]; [6],significantly increased
same,total duration of freezing,[2]; [6],without significant changes
same,average velocity (average speed travelled),[2]; [7],significant decrease
same,distance travelled (total and average),[2]; [7],significant decrease
same,number of freezing count,[2]; [7],significantly reduced
same,total velocity (total speed travelled),[2]; [7],significant decrease
"O=c1onc(-c2cccs2)n1Cc1ccc(F)cc1Cl [GM90432, 4-(2-chloro-4-fluorobenzyl)-3-(2-thienyl)-1,2,4-oxadiazol-5(4H)-one]",blood-brain barrier passage,[5],effectively cross the blood-brain barrier
